Tests used:
[1] = target: T1, full length Cal1 (full length porcine calpain) (Sus scrofa, UniProt P35750); experiment: Calpain inhibition kinetics, Suc-LLVY-AMC progress curves; format: biochemical; conditions: for Calpain1 ki: inhibition rate constant; for Calpain1 ki / Calpain1 ki/Ki: full length Cal1; for Calpain1 rel (ki/Ki calculated relative to E-64): E-64 = 1; for Relative selectivity for inhibition of Cal1 over papain (in words): assessed using ki/Ki; for Calpain1 ki/Ki: mean ± S.D. of triplicate; for 10^2 × ki/Ki Cal1 / ki/Ki papain: selectivity ratio Cal1 over papain
T1 sequence (P35750 1-714): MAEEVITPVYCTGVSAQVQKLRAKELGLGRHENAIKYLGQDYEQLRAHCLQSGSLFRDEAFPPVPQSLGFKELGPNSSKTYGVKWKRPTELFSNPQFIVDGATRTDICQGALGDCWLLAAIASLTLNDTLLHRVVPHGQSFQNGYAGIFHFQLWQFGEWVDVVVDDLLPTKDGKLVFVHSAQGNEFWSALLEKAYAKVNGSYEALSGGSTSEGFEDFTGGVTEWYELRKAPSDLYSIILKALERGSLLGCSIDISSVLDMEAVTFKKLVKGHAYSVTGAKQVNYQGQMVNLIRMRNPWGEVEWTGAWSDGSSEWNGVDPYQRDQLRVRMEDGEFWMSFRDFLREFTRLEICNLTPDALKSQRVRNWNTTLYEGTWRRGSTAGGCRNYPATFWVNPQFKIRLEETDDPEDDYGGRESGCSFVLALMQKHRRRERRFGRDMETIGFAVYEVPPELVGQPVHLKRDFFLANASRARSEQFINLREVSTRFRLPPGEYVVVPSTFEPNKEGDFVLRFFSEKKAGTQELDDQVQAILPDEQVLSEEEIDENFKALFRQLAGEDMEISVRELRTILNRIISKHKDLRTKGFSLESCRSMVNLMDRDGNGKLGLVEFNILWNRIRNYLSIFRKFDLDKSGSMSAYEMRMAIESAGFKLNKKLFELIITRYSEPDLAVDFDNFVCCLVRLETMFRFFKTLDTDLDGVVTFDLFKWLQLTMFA
T1 sequence (P04574 1-266 partner): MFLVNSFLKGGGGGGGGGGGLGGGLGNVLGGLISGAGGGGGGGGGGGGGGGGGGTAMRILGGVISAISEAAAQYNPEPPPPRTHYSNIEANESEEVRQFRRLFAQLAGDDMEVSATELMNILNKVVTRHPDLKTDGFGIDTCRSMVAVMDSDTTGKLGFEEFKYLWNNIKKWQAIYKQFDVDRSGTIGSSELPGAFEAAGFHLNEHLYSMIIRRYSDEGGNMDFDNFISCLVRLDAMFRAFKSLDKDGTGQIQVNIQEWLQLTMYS

papain = target: T2, papain (Carica papaya, UniProt P00784); experiment: Papain inhibition kinetics, Suc-LLVY-AMC progress curves; format: biochemical; conditions: for Papain ki: inhibition rate constant; for Papain rel (ki/Ki calculated relative to E-64): E-64 = 1; for Papain ki/Ki: mean ± S.D. of triplicate
T2 sequence (P00784 134-345): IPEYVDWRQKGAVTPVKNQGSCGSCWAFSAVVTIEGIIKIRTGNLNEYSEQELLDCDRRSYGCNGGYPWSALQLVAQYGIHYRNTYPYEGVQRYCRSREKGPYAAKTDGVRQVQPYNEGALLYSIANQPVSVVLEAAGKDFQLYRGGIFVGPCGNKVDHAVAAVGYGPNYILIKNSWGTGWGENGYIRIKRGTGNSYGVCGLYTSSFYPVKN
How it was run: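 Papain (236 pM) in 100 mM NaCl, 50 mM HEPES pH 7.6, 1 mM TCEP with 30 µM Suc-LLVY-AMC and inhibitor at 0.5–50 µM, 30 °C. Organic solvent (acetonitrile/DMSO 1:1) stayed below 2%. AMC release was followed over time at Ex/Em 346/444 nm. Constants came from varied enzyme and inhibitor concentrations, and selectivity from ki/Ki with E-64 as 1.0. Triplicates.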

[2] = target: recombinant rat Cal1cat (Cal1 catalytic domain) active site Cys (Rattus norvegicus, UniProt P97571); experiment: LC-MS/MS examination of inhibitor modified Cal1cat active site; format: binding; conditions: co-incubation of Cal1cat (1 μM) with E-64 and 22a, both 5 μM
recombinant rat Cal1cat (Cal1 catalytic domain) active site Cys, sequence (P97571 55-354 limits assumed): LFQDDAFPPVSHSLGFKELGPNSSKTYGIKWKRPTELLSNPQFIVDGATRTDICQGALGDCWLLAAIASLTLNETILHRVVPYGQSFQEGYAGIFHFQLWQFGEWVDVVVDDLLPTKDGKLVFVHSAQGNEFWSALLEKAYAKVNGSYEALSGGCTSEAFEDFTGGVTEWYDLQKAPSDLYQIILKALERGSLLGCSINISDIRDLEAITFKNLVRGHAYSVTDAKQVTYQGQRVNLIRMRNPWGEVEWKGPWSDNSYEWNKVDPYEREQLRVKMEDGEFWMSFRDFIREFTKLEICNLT
How it was run: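 Recombinant rat Cal1cat from E. coli (1 μM), activated with CaCl2 (10 mM), co-incubated 20 min with both inhibitors at 5 μM each. Quenched with EDTA, run on SDS-PAGE; band excised, alkylated in-gel with IAA (100 mM, 60 min), trypsin-digested. Ion-trap LC-MS/MS, reverse-phase column, ACN/water with 0.1% formic acid. Semiquantitative EIC of modified peptides against non-active-site IAA-capped peptide internal standard.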

| Structure (SMILES) | Calpain1 ki [1] | Papain ki (papain) | Competitive modification of Cal1cat active site [2] | Calpain1 rel (ki/Ki calculated relative to E-64) [1] | Relative selectivity for inhibition of Cal1 over papain (in words) [1] | Calpain1 ki/Ki [1] | 10^2 × ki/Ki Cal1 / ki/Ki papain [1] | Papain rel (ki/Ki calculated relative to E-64) (papain) | Papain ki/Ki (papain) |
| --- | --- | --- | --- | --- | --- | --- | --- | --- | --- |
| CC(C)C[C@H](NC(=O)[C@H]1O[C@@H]1C(=O)O)C(=O)Nc1nc(-c2ccc(F)cc2)cs1 [22a, (2S,3S)-3-((S)-1-(4-(4-fluorophenyl)thiazol-2-ylamino)-4-methyl-1-oxopentan-2-ylcarbamoyl)oxirane-2-carboxylic acid] | 0.16 s⁻¹ | 17.1 s⁻¹ | relatively greater modification by 22a |  |  |  |  |  |  |
| O=C(NCc1cn(-c2ccc(F)cc2)nn1)[C@H](Cc1cscn1)NC(=O)[C@H]1O[C@@H]1C(=O)O [compound 36, (2S,3S)-3-((S)-1-((1-(4-fluorophenyl)-1H-1,2,3-triazol-4-yl)methylamino)-1-oxo-3-(thiazol-4-yl)propan-2-ylcarbamoyl)oxirane-2-carboxylic acid] | 0.10 s⁻¹ | 12.7 s⁻¹ |  | 1.1 | show Cal1 selectivity | 3.31±0.32 ×l0^−4 s^−1M^−1 | 5.0 | 0.12 | 66.2 ±7.4 ×l0^−4s^−1M^−1 |
| C#Cc1ccc(-c2csc(NC(=O)[C@H](Cc3cscn3)NC(=O)[C@H]3O[C@@H]3C(=O)O)n2)cc1 [compound 32, (2S,3S)-3-((S)-1-(4-(4-ethynylphenyl)thiazol-2-ylamino)-1-oxo-3-(thiazol-4-yl)propan-2-ylcarbamoyl)oxirane-2-carboxylic acid] | 0.14 s⁻¹ | 21.6 s⁻¹ |  | 1.3 | show Cal1 selectivity | 3.89±0.41 ×l0^−4 s^−1M^−1 | 1.74 | 0.40 | 223 ± 2.4 ×l0^−4s^−1M^−1 |
| CC(C)C[C@H](NC(=O)[C@H]1O[C@@H]1C(=O)O)C(=O)NCCCCN=C(N)N [E-64, L-trans-epoxysuccinyl-leucylamido(4-guanidino)butane, reference compound] | 0.12 s⁻¹ | 28.6 s⁻¹ |  |  |  | 3.02±0.15 ×l0^−4 s^−1M^−1 | 0.54 |  | 563 ± 52 ×l0^−4s^−1M^−1 |
| O=C(Nc1nc(-c2ccc(F)cc2)cs1)[C@H](Cc1cscn1)NC(=O)[C@H]1O[C@@H]1C(=O)O [compound 31, 3-((S)-1-(4-(4-fluorophenyl)thiazol-2-ylamino)-1-oxo-3-(thiazol-4-yl)propan-2-ylcarbamoyl)oxirane-2-carboxylic acid] | 0.08 s⁻¹ | 14.8 s⁻¹ |  | 0.98 | show Cal1 selectivity | 2.96±0.14 ×l0^−4 s^−1M^−1 | 1.06 | 0.50 | 279 ± 47 ×l0^−4s^−1M^−1 |
